This passage reports MIC and Activity results from ChEMBL document CHEMBL1141840, “Antifungal metabolites from the marine sponge Pachastrissa sp.: new bengamide and bengazole derivatives” (1999).

Converted amounts (≈) assume the structure as drawn. The source made the active and inactive calls. No cut-off for these calls is given here.

For assay [1], the system named is Candida albicans. The assay is described as follows: Antifungal activity against Candida albicans CIP 118079 after 24 hrs by liquid-phase turbidimetric system. The following applies: for MIC: CIP 118079, 24 h. The format is functional. The gist of the method:
(§1)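 Fungal growth followed in liquid culture by turbidimetry, read automatically every 30 min over 24 h, with compounds tested at various concentrations.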

Assay [2] concerns Saccharomyces cerevisiae. The assay is described as follows: Antimicrobial activity against Saccharomyces cerevisiae ATCC 28383 after 24 hrs by liquid-phase turbidimetric system. Type of assay: functional, organism-based. Summed up:
as §1

For orientation: MIC means the lowest concentration found to suppress growth. Low values mean greater potency, high ones weaker potency.

The compound `CC(C)CCCCCCCCCCCC(=O)O[C@H](C[C@H](O)[C@H](O)[C@H](C)O)c1coc(Cc2cnco2)n1` yielded an MIC in assay [1] of 0.8 µg/mL (≈ 1.53 µM). The result in assay [2] was inactive.
`C[C@H](O)[C@@H](O)[C@@H](O)C[C@@H](O)c1coc(Cc2cnco2)n1`: the outcome in assay [1] and in assay [2] was inactive.
`CO[C@@H](C(=O)N[C@H]1CC[C@H](OC(=O)CCCCCCCCCCCC(C)C)CNC1=O)[C@H](O)[C@@H](O)[C@H](O)/C=C/C(C)C`: the outcome in assay [1] and in assay [2] was inactive.
`CCCCCCCCCCCCCC(=O)O[C@@H](C)[C@@H](O)[C@@H](O)C[C@@H](O)c1coc(Cc2cnco2)n1` yielded an MIC in assay [1] of 0.8 µg/mL (≈ 1.57 µM). Further, in assay [2], the result was inactive.
`CC(C)CCCCCCCCCCCCC(=O)O[C@@H](C)[C@@H](O)[C@@H](O)C[C@@H](O)c1coc(Cc2cnco2)n1` showed an MIC in assay [1] of 0.8 µg/mL (≈ 1.49 µM). The outcome in assay [2] was inactive.
For `CCCCCCCCCCCCCCC(=O)O[C@H](C[C@H](O)[C@H](O)[C@H](C)O)c1coc(Cc2cnco2)n1` the same measures were 0.8 µg/mL (≈ 1.53 µM) and “inactive”.
The corresponding values for `CC(C)CCCCCCCCCCCC(=O)O[C@@H](C)[C@@H](O)[C@@H](O)C[C@@H](O)c1coc(Cc2cnco2)n1` are 0.8 µg/mL (≈ 1.53 µM) and “inactive”.
In the case of `CCCCCCCCCCCCCC(=O)O[C@H]1CC[C@H](NC(=O)[C@H](OC)[C@H](O)[C@@H](O)[C@H](O)/C=C/C(C)C)C(=O)N(C)C1`, the result in assay [1] and in assay [2] was inactive.
`CCCCCCCCCCCCCC(=O)O[C@H](C[C@H](O)[C@H](O)[C@H](C)O)c1coc(Cc2cnco2)n1` had an MIC in assay [1] of 0.8 µg/mL (≈ 1.57 µM). The outcome in assay [2] was inactive.
For `CCCCCCCCCCCCCCCC(=O)O[C@@H](C)[C@@H](O)[C@@H](O)C[C@@H](O)c1coc(Cc2cnco2)n1` the same measures were 0.8 µg/mL (≈ 1.49 µM) and “inactive”.
On to `CCCCCCCCCCCCCCCC(=O)O[C@H](C[C@H](O)[C@H](O)[C@H](C)O)c1coc(Cc2cnco2)n1`, for which the MIC in assay [1] worked out at 0.8 µg/mL (≈ 1.49 µM). Besides, in assay [2], the result was inactive.
As to `CO[C@@H](C(=O)N[C@H]1CCCCNC1=O)[C@H](O)[C@@H](O)[C@H](O)/C=C/C(C)C`, the outcome in assay [1] and in assay [2] was inactive.
`CCCCCCCCCCCCCC(=O)O[C@H]1CC[C@H](NC(=O)[C@H](OC)[C@H](O)[C@@H](O)[C@H](O)/C=C/C(C)C)C(=O)NC1`: the outcome in assay [1] and in assay [2] was inactive.
As to `CC(C)CCCCCCCCCCCCC(=O)O[C@H](C[C@H](O)[C@H](O)[C@H](C)O)c1coc(Cc2cnco2)n1`, 0.8 µg/mL (≈ 1.49 µM) was the least that counted as inhibitory in assay [1] (MIC). For the same compound, in assay [2], the outcome was inactive.
In the case of `CCCCCCCCCCCCCCC(=O)O[C@@H](C)[C@@H](O)[C@@H](O)C[C@@H](O)c1coc(Cc2cnco2)n1`, the MIC in assay [1] amounted to 0.8 µg/mL (≈ 1.53 µM). In addition, the result in assay [2] was inactive.
